The values below come from ChEMBL document CHEMBL4177720, “Towards smart biocide-free anti-biofilm strategies: Click-based synthesis of cinnamide analogues as anti-biofilm compounds against marine bacteria” (Bioorg Med Chem Lett, 2018).

A value given as a limit tells only on which side of the number the result lay.

The EC50 is the concentration at which the effect is half-maximal.

Data set [1] has as its system Paracoccus sp. Put plainly: Anti-biofilm activity against Paracoccus sp. 4M6 assessed as inhibition of bacterial adhesion incubated for 15 hrs at 20 degC by Syto 61 dye based fluorimetric assay. It is filed as functional. Conditions: Paracoccus sp. (in: a-proteobacteria), 4M6, 15 h. The procedure, abridged:
(§1)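 Cells were grown in VNSS at 20°C to stationary phase, centrifuged, and resuspended in artificial sea water (ASW) to OD600 0.2-0.4. Suspension (100 µL) plus 100 µL diluted compound, in triplicate, with ASW-only adhesion control, was held 15 h at 20°C. After three 36 g/L NaCl washes, adhered cells were stained 10 min at room temperature with 40 µmol/L Syto 61. Fluorescence read at ex 615/em 670 nm; EC50 from dose-response fit.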

In data set [2] the test system is Pseudoalteromonas lipolytica. In words: Anti-biofilm activity against Pseudoalteromonas lipolytica TC8 assessed as inhibition of bacterial adhesion incubated for 15 hrs at 20 degC by Syto 61 dye based fluorimetric assay. Type of data set: functional, organism-based. To be noted: TC8, 15 h. A digest of the protocol:
as §1

Data set [3] deals with Pseudoalteromonas ulvae. Put plainly: Anti-biofilm activity against Pseudoalteromonas ulvae TC14 assessed as inhibition of bacterial adhesion incubated for 15 hrs at 20 degC by Syto 61 dye based fluorimetric assay. Type of data set: functional, organism-based. Conditions: TC14, 15 h. A digest of the protocol: as §1
Data set [4] has as its system Pseudoalteromonas ulvae. Put plainly: Effect on cell viability of Pseudoalteromonas ulvae TC14 at 100 uM measured every hr during 6 hrs by resazurin based assay. It is filed as organism-based. A digest of the protocol:
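Exponential-phase cells (VNSS, 20°C, 120 rpm) were resuspended in VNSS to OD600 0.1. 20 µL inoculated into 180 µL compound in VNSS, triplicate, at 100 µM, with solvent and medium controls. OD600 was read hourly for 6 h. Resazurin (50 µM) was then added, and fluorescence after 2 h gave percent viability versus untreated.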
Background: The colour change of resazurin is a common sign of viable cells or microbes.

In data set [5] the test system is Pseudoalteromonas ulvae. Put plainly: Effect on cell growth of Pseudoalteromonas ulvae TC14 at 100 uM measured every hr during 6 hrs by turbidity (OD600) measurement.

As for `COc1cccc(-n2cc(C(=O)NCCc3ccc(O)cc3)nn2)c1`, the values for the EC50 in data set [1], in data set [2] and in data set [3] were greater than 300 µM, 276 µM and 204 µM, respectively.
For `COc1ccc(CCNC(=O)c2cn(-c3ccc(OC)cc3)nn2)cc1`, the EC50 in data set [1] was 260 µM; in data set [2], greater than 300 µM; in data set [3], 11.3 µM. In addition, the Activity entry in data set [4] and in data set [5] was “Non-Toxic” throughout.
Consider `COc1ccc(CCNC(=O)c2cn(-c3cccc(OC)c3)nn2)cc1`, for which the half-maximal effective concentration (EC50) in data set [1] was 216 µM; in data set [2], greater than 300 µM; in data set [3], 11.4 µM. Further, the Activity result in data set [4] and in data set [5] was “Non-Toxic” in each case.
Consider `COc1ccc(-n2cc(C(=O)NCCc3cccc(OC)c3)nn2)cc1`, for which the figures for the 50% effective concentration (EC50) in data set [1], in data set [2] and in data set [3] were 214 µM, 142 µM and 52.3 µM, respectively. The Activity result in data set [5] was “Non-Toxic”.
For the compound `COc1ccc(-n2cc(C(=O)NCCc3ccc(OC)c(OC)c3)nn2)cc1`, the values for the EC50 in data set [1], in data set [2] and in data set [3] were 162 µM, greater than 300 µM and 54.6 µM, respectively. The Activity entry in data set [4] and in data set [5] was “Non-Toxic” throughout.
Turning to `COc1cccc(-n2cc(C(=O)NCCc3ccc(OC)c(OC)c3)nn2)c1`, the EC50 was 154 µM in data set [1], greater than 300 µM in data set [2] and 73.7 µM in data set [3].
In the same order, the values of `COc1cccc(CCNC(=O)c2cn(-c3cccc(OC)c3)nn2)c1` are 226 µM, greater than 300 µM and 80.6 µM.
In the same order, the values of `COc1ccc(-n2cc(C(=O)NCCc3ccc(O)cc3)nn2)cc1` are 220 µM, greater than 300 µM and 115 µM.
Regarding `CC1(C)S[C@@H]2[C@H](NC(=O)[C@H](N)c3ccccc3)C(=O)N2[C@H]1C(=O)O` [AMPICILLIN], in data set [4], the Activity entry was “Toxic”.
On to `O=C(/C=C/c1ccc(O)cc1)NCCc1ccc(O)cc1` [N-P-COUMAROYL TYRAMINE], for which the EC50 in data set [1] is greater than 300 µM; in data set [2] it was greater than 300 µM; in data set [3], 75.5 µM.
